Converted amounts (≈) assume the structure as drawn.
Assays:
Escherichia coli = assay: Antibacterial activity against Escherichia coli ATCC 25922 assessed as reduction in bacterial growth; type: functional
Procedure, shortened: (§1)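 CLSI broth microdilution in cation-supplemented Mueller–Hinton broth II; overnight starter cultures (37 °C, shaking, 18–24 h) adjusted by OD600 to ~10^6 CFU/mL. Compounds dosed from DMSO stocks (10 mg/mL stock) as two-fold dilutions, 64–0.5 mg/L. Plates held 37 °C, 18–24 h. MIC = lowest concentration without visible growth. Three independent runs, each in duplicate.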

Staphylococcus aureus [1] = assay: Antibacterial activity against Staphylococcus aureus ATCC 29213 assessed as reduction in bacterial growth; type: functional; procedure, shortened: as §1
Klebsiella pneumoniae = assay: Antibacterial activity against Klebsiella pneumoniae BAA-1705 assessed as reduction in bacterial growth; type: functional; procedure, shortened: as §1
Acinetobacter baumannii = assay: Antibacterial activity against Acinetobacter baumannii BAA-1605 assessed as reduction in bacterial growth; type: functional; procedure, shortened: as §1
Pseudomonas aeruginosa = assay: Antibacterial activity against Pseudomonas aeruginosa ATCC 27853 assessed as reduction in bacterial growth; type: functional; procedure, shortened: as §1
[2] = Cytotoxicity against african green monkey Vero cells assessed as reduction in cell viability incubated for 72 hrs by MTT assay; type: toxicity, cell-based; conditions: chlorocebus sabaeus
Procedure, shortened: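 Vero (ATCC CCL-81) cells seeded at ~10^3 per well, 37 °C, 5% CO2. After 24 h, compound added at 100–12.5 μg/mL for 72 h. MTT then given for 4 h at 37 °C, formazan dissolved in DMSO, absorbance read at 540 nm. CC50 taken as the concentration giving 50% viability loss; doxorubicin as positive control; triplicate.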

[3] = Selectivity index, ratio of CC50 for cytotoxicity against african green monkey Vero cells assessed as reduction in cell viability to MIC for antibacterial activity against Staphylococcus aureus ATCC 29213 assessed as reduction in bacterial growth; type: toxicity, cell-based; conditions: read-out: Selectivity Index
Staphylococcus aureus [4] = assay: Antibacterial activity against methicilin-resistant Staphylococcus aureus NRS 100 assessed as reduction in bacterial growth; type: functional
Procedure, shortened: (§2)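 CLSI broth microdilution in cation-supplemented Mueller–Hinton broth II. Starter cultures were grown overnight at 37 °C with shaking from a single MHA colony, then diluted by OD600 to ~10^6 CFU/mL. Compounds came from 10 mg/mL DMSO stocks and were tested two-fold from 64 to 0.5 mg/L. Plates were incubated 37 °C for 18–24 h. MIC was taken as the lowest concentration with no visible growth. Three independent runs, each in duplicate.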

Staphylococcus aureus [5] = assay: Antibacterial activity against methicilin-resistant Staphylococcus aureus NRS 119 assessed as reduction in bacterial growth; type: functional; procedure, shortened: as §2
Staphylococcus aureus [6] = assay: Antibacterial activity against methicilin-resistant Staphylococcus aureus NRS 129 assessed as reduction in bacterial growth; type: functional; procedure, shortened: as §2
Staphylococcus aureus [7] = assay: Antibacterial activity against methicilin-resistant Staphylococcus aureus NRS 186 assessed as reduction in bacterial growth; type: functional; procedure, shortened: as §2
Staphylococcus aureus [8] = assay: Antibacterial activity against methicilin-resistant Staphylococcus aureus NRS 191 assessed as reduction in bacterial growth; type: functional; procedure, shortened: as §2
Staphylococcus aureus [9] = assay: Antibacterial activity against methicilin-resistant Staphylococcus aureus NRS 192 assessed as reduction in bacterial growth; type: functional; procedure, shortened: as §2
Staphylococcus aureus [10] = assay: Antibacterial activity against methicilin-resistant Staphylococcus aureus NRS 193 assessed as reduction in bacterial growth; type: functional; procedure, shortened: as §2
Staphylococcus aureus [11] = assay: Antibacterial activity against methicilin-resistant Staphylococcus aureus NRS 194 assessed as reduction in bacterial growth; type: functional; procedure, shortened: as §2
Staphylococcus aureus [12] = assay: Antibacterial activity against methicilin-resistant Staphylococcus aureus NRS 198 assessed as reduction in bacterial growth; type: functional; procedure, shortened: as §2
Staphylococcus aureus [13] = assay: Antibacterial activity against vancomycin-resistant Staphylococcus aureus VRS 1 assessed as reduction in bacterial growth; type: functional; procedure, shortened: as §2
Staphylococcus aureus [14] = assay: Antibacterial activity against vancomycin-resistant Staphylococcus aureus VRS 4 assessed as reduction in bacterial growth; type: functional; procedure, shortened: as §2
Staphylococcus aureus [15] = assay: Antibacterial activity against vancomycin-resistant Staphylococcus aureus VRS 12 assessed as reduction in bacterial growth; type: functional; procedure, shortened: as §2
Enterococcus faecalis [16] = assay: Antibacterial activity against vancomycin-susceptible Enterococcus faecalis NR 31884 assessed as inhibition of bacterial growth incubated for 18 to 24 hrs by broth microdilution assay; type: functional; conditions: time 18-24 hrs; procedure, shortened: as §1
Enterococcus faecalis [17] = assay: Antibacterial activity against vancomycin-susceptible Enterococcus faecalis NR 31885 assessed as inhibition of bacterial growth incubated for 18 to 24 hrs by broth microdilution assay; type: functional; conditions: time 18-24 hrs; procedure, shortened: as §1
Enterococcus faecalis [18] = assay: Antibacterial activity against vancomycin-susceptible Enterococcus faecalis NR 31886 assessed as inhibition of bacterial growth incubated for 18 to 24 hrs by broth microdilution assay; type: functional; conditions: time 18-24 hrs; procedure, shortened: as §1
Enterococcus faecalis [19] = assay: Antibacterial activity against vancomycin-susceptible Enterococcus faecalis NR 31887 assessed as inhibition of bacterial growth incubated for 18 to 24 hrs by broth microdilution assay; type: functional; conditions: time 18-24 hrs; procedure, shortened: as §1
Enterococcus faecalis [20] = assay: Antibacterial activity against vancomycin-susceptible Enterococcus faecalis NR 31888 assessed as inhibition of bacterial growth incubated for 18 to 24 hrs by broth microdilution assay; type: functional; conditions: time 18-24 hrs; procedure, shortened: as §1
Staphylococcus aureus [21] = assay: Bactericidal activity against Staphylococcus aureus ATCC 29213 incubated for 24 hrs by time-kill assay; type: functional, organism-based
Procedure, shortened: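 Time-kill: S. aureus ATCC 29213 at ~10^6 CFU/mL in MHBII, exposed to 1× and 10× MIC, 37 °C with shaking for 24 h. Surviving CFU/mL plotted over time; mean of replicate experiments in duplicate.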

Enterococcus faecium [22] = assay: Antibacterial activity against vancomycin-resistant Enterococcus faecium NR 31903 assessed as inhibition of bacterial growth
Enterococcus faecium [23] = assay: Antibacterial activity against vancomycin-resistant Enterococcus faecium NR 31909 assessed as inhibition of bacterial growth
Enterococcus faecium [24] = assay: Antibacterial activity against vancomycin-resistant Enterococcus faecium NR 31912 assessed as inhibition of bacterial growth

| SMILES | MIC (Escherichia coli) [µg/mL] | MIC (Staphylococcus aureus [1]) [µg/mL] | MIC (Klebsiella pneumoniae) [µg/mL] | MIC (Acinetobacter baumannii) [µg/mL] | MIC (Pseudomonas aeruginosa) [µg/mL] | CC50 at 72 h [2] [µg/mL] | selectivity ratio [3] | MIC (Staphylococcus aureus [4]) [µg/mL] | MIC (Staphylococcus aureus [5]) [µg/mL] | MIC (Staphylococcus aureus [6]) [µg/mL] | MIC (Staphylococcus aureus [7]) [µg/mL] | MIC (Staphylococcus aureus [8]) [µg/mL] | MIC (Staphylococcus aureus [9]) [µg/mL] | MIC (Staphylococcus aureus [10]) [µg/mL] | MIC (Staphylococcus aureus [11]) [µg/mL] | MIC (Staphylococcus aureus [12]) [µg/mL] | MIC (Staphylococcus aureus [13]) [µg/mL] | MIC (Staphylococcus aureus [14]) [µg/mL] | MIC (Staphylococcus aureus [15]) [µg/mL] | MIC (Enterococcus faecalis [16]) [µg/mL] | further results |
| --- | --- | --- | --- | --- | --- | --- | --- | --- | --- | --- | --- | --- | --- | --- | --- | --- | --- | --- | --- | --- | --- |
| O=C1N/C(=N\c2nc3ccccc3o2)S/C1=C\c1cc(Cl)ccc1O | > 64 | 1 (≈ 2.69 µM) | > 64 | > 64 | > 64 | > 20 | > 20 | 0.5 (≈ 1.34 µM) | 1 (≈ 2.69 µM) | 0.5 (≈ 1.34 µM) | 0.5 (≈ 1.34 µM) | 0.5 (≈ 1.34 µM) | 1 (≈ 2.69 µM) | 1 (≈ 2.69 µM) | 1 (≈ 2.69 µM) | 1 (≈ 2.69 µM) | 1 (≈ 2.69 µM) | 1 (≈ 2.69 µM) | 0.5 (≈ 1.34 µM) | 4 (≈ 10.8 µM) | MIC (Enterococcus faecalis [17]): 4 µg/mL (≈ 10.8 µM); MIC (Enterococcus faecalis [18]): 4 µg/mL (≈ 10.8 µM); MIC (Enterococcus faecalis [19]): 2 µg/mL (≈ 5.38 µM); MIC (Enterococcus faecalis [20]): 4 µg/mL (≈ 10.8 µM); Activity (Staphylococcus aureus [21]): Dose-Dependent Effect; MIC (Enterococcus faecium [22]): 1 µg/mL (≈ 2.69 µM); MIC (Enterococcus faecium [23]): 0.125 µg/mL (≈ 0.336 µM); MIC (Enterococcus faecium [24]): 0.125 µg/mL (≈ 0.336 µM) |
| O=C1N/C(=N\c2nc3ccccc3o2)S/C1=C\c1cc(Br)ccc1O | > 64 | 1 (≈ 2.4 µM) | > 64 | > 64 | > 64 | > 20 | > 20 | 0.5 (≈ 1.2 µM) | 1 (≈ 2.4 µM) | 0.5 (≈ 1.2 µM) | 0.5 (≈ 1.2 µM) | 0.5 (≈ 1.2 µM) | 1 (≈ 2.4 µM) | 1 (≈ 2.4 µM) | 1 (≈ 2.4 µM) | 1 (≈ 2.4 µM) | 1 (≈ 2.4 µM) | 1 (≈ 2.4 µM) | 0.5 (≈ 1.2 µM) | 4 (≈ 9.61 µM) | MIC (Enterococcus faecalis [17]): 4 µg/mL (≈ 9.61 µM); MIC (Enterococcus faecalis [18]): 4 µg/mL (≈ 9.61 µM); MIC (Enterococcus faecalis [19]): 2 µg/mL (≈ 4.8 µM); MIC (Enterococcus faecalis [20]): 4 µg/mL (≈ 9.61 µM); Activity (Staphylococcus aureus [21]): Dose-Dependent Effect; MIC (Enterococcus faecium [22]): 1 µg/mL (≈ 2.4 µM); MIC (Enterococcus faecium [23]): 0.125 µg/mL (≈ 0.3 µM); MIC (Enterococcus faecium [24]): 0.125 µg/mL (≈ 0.3 µM) |
| O=C1N/C(=N\c2nc3ccccc3o2)S/C1=C\c1cccc(O)c1 | > 64 | 2 (≈ 5.93 µM) | > 64 | > 64 | > 64 | > 40 | > 20 | 1 (≈ 2.96 µM) | 2 (≈ 5.93 µM) | 2 (≈ 5.93 µM) | 1 (≈ 2.96 µM) | 2 (≈ 5.93 µM) | 2 (≈ 5.93 µM) | 2 (≈ 5.93 µM) | 2 (≈ 5.93 µM) | 2 (≈ 5.93 µM) | 2 (≈ 5.93 µM) | 2 (≈ 5.93 µM) | 2 (≈ 5.93 µM) | 16 (≈ 47.4 µM) | MIC (Enterococcus faecalis [17]): 16 µg/mL (≈ 47.4 µM); MIC (Enterococcus faecalis [18]): 16 µg/mL (≈ 47.4 µM); MIC (Enterococcus faecalis [19]): 8 µg/mL (≈ 23.7 µM); MIC (Enterococcus faecalis [20]): 16 µg/mL (≈ 47.4 µM); MIC (Enterococcus faecium [22]): 4 µg/mL (≈ 11.9 µM); MIC (Enterococcus faecium [23]): 0.25 µg/mL (≈ 0.741 µM); MIC (Enterococcus faecium [24]): 0.25 µg/mL (≈ 0.741 µM) |
| COc1cc(/C=C2\S/C(=N/c3nc4ccccc4o3)NC2=O)ccc1O | > 64 | 2 (≈ 5.44 µM) | > 64 | > 64 | > 64 | > 40 | > 20 | 2 (≈ 5.44 µM) | 4 (≈ 10.9 µM) | 4 (≈ 10.9 µM) | 2 (≈ 5.44 µM) | 2 (≈ 5.44 µM) | 4 (≈ 10.9 µM) | 4 (≈ 10.9 µM) | 4 (≈ 10.9 µM) | 4 (≈ 10.9 µM) | 4 (≈ 10.9 µM) | 4 (≈ 10.9 µM) | 2 (≈ 5.44 µM) | 16 (≈ 43.6 µM) | MIC (Enterococcus faecalis [17]): 16 µg/mL (≈ 43.6 µM); MIC (Enterococcus faecalis [18]): 16 µg/mL (≈ 43.6 µM); MIC (Enterococcus faecalis [19]): 16 µg/mL (≈ 43.6 µM); MIC (Enterococcus faecalis [20]): 16 µg/mL (≈ 43.6 µM); MIC (Enterococcus faecium [22]): 4 µg/mL (≈ 10.9 µM); MIC (Enterococcus faecium [23]): 0.25 µg/mL (≈ 0.68 µM); MIC (Enterococcus faecium [24]): 0.25 µg/mL (≈ 0.68 µM) |

Reference: ChEMBL document CHEMBL5329174, “Discovery of benzoxazole-thiazolidinone hybrids as promising antibacterial agents against Staphylococcus aureus and Enterococcus species” (RSC Med Chem, 2023)
